We go through 14 molecules from ChEMBL document CHEMBL1142312, “Anti-Plasmodium activity of tetrazolium salts” (Bioorg Med Chem, 2008).

SMILES strings stand for the structures. pIC50: −log10 of the molar value. “And” between values parts separate entries of the source, which are not always exact repeats. Identical values can stand only once.

In general, pIC50 refers to the IC50 on a negative log10 scale, so that one unit is a factor of ten. A higher pIC50 goes with a low IC50.

Data set [1] is described as follows: Inhibition of glutathione reduction of nitrotetrazolium blue chloride.
Data set [2] in a line: Ratio of IC50 for CHO cells to IC50 for Plasmodium falciparum. The format is functional.
The next data set relates to Plasmodium falciparum. Description: Antimalarial activity against Plasmodium falciparum in LDH reporter assay. Format: functional, organism-based. An outline of the steps: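 P. falciparum line ItG cultured in O+ human erythrocytes in RPMI-1640 with 10% human serum and 50 μM hypoxanthine. Twofold serial dilutions from 10 mg/mL DMSO stock, 2% hematocrit, 2% parasitemia. Incubated 72 h at 37 °C under 95% N2/3% CO2/2% O2. Parasite LDH assay read at 650 nm after 1 h. IC50 by non-linear regression, mean ± SE of four determinations.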
A general note: Reporter assays use an easily measured gene product as a stand-in for the process of interest.

A short description of data set [3]: (§1) Toxicity in CHO cells. Format: cell-based, Cricetulus griseus. Particulars: Chinese hamster (Cricetulus griseus), CHO cells. An outline of the steps: (§2)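 CHO cells grown to 50% confluency in RPMI-1640 with 10% fetal calf serum, 25 mM Hepes and gentamicin. Serial dilutions made from a 10 mg/mL DMSO stock; DMSO-only controls. After 48 h, MTT (10 mg/mL in medium) added for 1 h, then DMSO added and absorbance read at 650 nm. IC50 by non-linear regression of dose–response; mean ± SE of four determinations.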

Another data set has as its system CHO. The description is as §1. Format: cell-based, Cricetulus griseus. Particulars: cho. An outline of the steps: as §2

`CC(=O)Nc1ccc(/C=C/c2ccc(N=C=S)cc2S(=O)(=O)O)c(S(=O)(=O)O)c1` showed a pIC50 in data set [1] of 5.57.
As for `O=S(=O)(O)c1cc(N=C=S)ccc1/C=C/c1ccc(N=C=S)cc1S(=O)(=O)O`, the pIC50 in data set [1] was 4.51. This pIC50 lies 1.06 log units lower than the previous one.
Turning to `COc1ccc(-n2nc(-c3ccccc3)n[n+]2-c2ccccc2)cc1.[Cl-]`, in data set [2], the “Ratio IC50” value worked out at 8.1. For the same molecule, the pIC50 in the data set with Plasmodium falciparum (Plasmodium falciparum) is 6.10; in data set [3], 5.19.
As for `COc1ccc(-n2nc(-c3ccc(-c4ccccc4)cc3)n[n+]2-c2ccc(F)cc2)cc1.[Cl-]`, in data set [2], the “Ratio IC50” value was 11.2. The pIC50 was 5.77 in the data set on Plasmodium falciparum (Plasmodium falciparum) and 4.72 in data set [3].
In the same order, the values of `CC(C)c1nn(-c2ccccc2)[n+](-c2ccccc2)n1.[Br-]` are 3.7, 3.99 and 3.42.
As for `[Cl-].c1ccc(-n2nc(C3CCCCC3)n[n+]2-c2ccccc2)cc1`, in data set [2], the “Ratio IC50” value is given as 4. In addition, the figures for the pIC50 (with Plasmodium falciparum (Plasmodium falciparum); in data set [3]) were 5.21 and 4.60, respectively.
Regarding `Brc1cccc(-[n+]2nc(-c3ccccc3)nn2-c2ccccc2)c1.[Cl-]`, in data set [2], the “Ratio IC50” value is given as 10.7. In addition, the pIC50 in the data set on Plasmodium falciparum (Plasmodium falciparum) is 6.22; in data set [3], 5.19.
Turning to `Clc1ccc(-[n+]2nc(-c3ccc(OCc4ccccc4)cc3)nn2-c2ccccc2)cc1.[Cl-]`, the “Ratio IC50” value in data set [2] is 4. The pIC50 in the data set on Plasmodium falciparum (Plasmodium falciparum) was 5.94; in data set [3], 5.34.
The like results for `Fc1ccccc1-[n+]1nc(-c2ccc(OCc3ccccc3)cc2)nn1-c1ccccc1.[Cl-]` were, in that order, 57.1, 6.85 and 5.10.
Regarding `[Cl-].c1ccc(-c2nn(-c3ccccc3)[n+](-c3ccccc3)n2)cc1` [TETRAZOLIUM RED], the “Ratio IC50” value in data set [2] is 236.7. The pIC50 in the data set with Plasmodium falciparum (Plasmodium falciparum) was 6.52; in data set [3], 4.15.
Turning to `Fc1cccc(-[n+]2nc(-c3ccc(-c4ccccc4)cc3)nn2-c2ccccc2)c1.[Cl-]`, in data set [2], the “Ratio IC50” value is recorded as 18.8. For the same molecule, the pIC50 was 6.59 with Plasmodium falciparum (Plasmodium falciparum) and 5.31 in data set [3].
Take `[Cl-].c1ccc(COc2ccc(-c3nn(-c4ccc(OCc5ccccc5)cc4)[n+](-c4ccccc4)n3)cc2)cc1`: the “Ratio IC50” value in data set [2] came out at 4.2. Moreover, the pIC50 is 6.64 in the data set on Plasmodium falciparum (Plasmodium falciparum) and 6.02 in data set [3].
Turning to `Fc1ccc(-[n+]2nc(-c3ccc(-c4ccccc4)cc3)nn2-c2ccccc2)cc1.[Cl-]`, the “Ratio IC50” value in data set [2] is 5.1. Also, the pIC50 in the data set on Plasmodium falciparum (Plasmodium falciparum) was 6.09; in data set [3], 5.39.
Turning to `O=[N+]([O-])c1ccc(-[n+]2nc(-c3ccccc3)nn2-c2ccccc2)cc1.[Cl-]`, the “Ratio IC50” value in data set [2] is 1.8 and 2.7. In addition, the pIC50 in the data set with Plasmodium falciparum is 5.04 and 5.35; in data set [3], 4.79; with CHO, 4.92.
